Data set [1] concerns MS2 coat protein. In words: apparent Kd, MS2 coat protein; higher = weaker binding; RNA-MaP array. A digest of the protocol:
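Incubations were done at room temperature with fluorescently labeled MS2 coat protein at 1.5 nM to 3 μM and designed RNAs transcribed on an Illumina sequencing chip from sequenced DNA templates, with or without input ligand. Apparent Kd is the median of binding curves fitted for each cluster. Designs with fewer than 10 measured clusters were excluded.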

For data set [2], the system named is MS2 coat protein. In words: apparent Kd, MS2 coat protein; higher = weaker binding; RNA-MaP array; FMN 200 µM where present. In a few lines:
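The apparent Kd comes from binding curves fitted cluster by cluster, filtered, and summarised as a median. Those curves followed SNAP-549-labelled MS2 coat protein from 0.7 or 1.5 nM, doubling to 3 µM, on Illumina sequencing-chip clusters where stalled E. coli RNA polymerase had transcribed the designs, without and then with constant ligand. The buffer was 100 mM Tris-HCl pH 7.5, 80 mM KCl, 4 mM MgCl2, BSA, DTT, yeast tRNA and Tween-20, and green signal was normalised to red-channel RNA signal and control-cluster median Fmax.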

Setting [3] is: designed as: OFF switch for flavin mononucleotide, no ligand.
Where [4] appears, read: ligand present: flavin mononucleotide, designed as: OFF switch for flavin mononucleotide.
Setting [5] is: designed as: ON switch for flavin mononucleotide, no ligand.
[6] abbreviates: ligand present: flavin mononucleotide, designed as: ON switch for flavin mononucleotide.

Turning to “AAAGAACAUGAGGAUCACCCAUGUCAGGAUAUACAAAGACGUAGCAAAGCGGACUCAAGAAGAAGGGACAAGGA”, the “apparent Kd” value is 12.8 nM with MS2 coat protein [1] (setting [3]) and 10.1 nM in the data set with MS2 coat protein [1] (setting [4]).

As for “CCAGUUACCAGAGGAUAUGAUUCCAGAGUUAAGGGUAUUCACAUGAGGAUCACCCAUGUGCUCCUUCAGAAGGCUGAUAACCCG”, the “apparent Kd” value in the data set with MS2 coat protein [1] (setting [3]) came to 39.8 nM; with MS2 coat protein [1] (setting [4]), 49.4 nM.

On to “UACCAUAGACCAGUUAGCGACACAUGAGGAUCACCCAUGUAGAGAAGGUGCUCUAUCUUAAGACGCAAGGAUAUCUGCAUUAUA”, for which the “apparent Kd” value in the data set on MS2 coat protein [1] (setting [3]) was 20.3 nM; with MS2 coat protein [1] (setting [4]) it was 21.9 nM.

Take “ACACAGUCAGGAUAUACACAAAAUCUCAGUCUAGUAAGUAAACAUGAGGAUCACCCAUGUAGAAGGGACUUUAA”: the “apparent Kd” value with MS2 coat protein [1] (setting [3]) came to 6.95 nM; in the data set on MS2 coat protein [1] (setting [4]) it was 7.79 nM.

Turning to “GGUAUGUCAGGAUAUUAAUGGUCAGUAACGGAACAGAGGAGUAAGAAGGGACAUGAGGAUCACCCAUGUAUUCG”, the figures for the “apparent Kd” value with MS2 coat protein [1] (setting [3]) and in the data set on MS2 coat protein [1] (setting [4]) were 17.1 nM and 16.4 nM, respectively.

For the sequence “AGUGCAAUAUAGAAGGCCCAAACAUGAGGAUCACCCAUGUAGGUGUCACUGGUAGUGAAGGCUCGGGAGGAUAUAUCAUCCACA”, the results for the “apparent Kd” value in the data set on MS2 coat protein [1] (setting [5]) and in the data set on MS2 coat protein [1] (setting [6]) were 32.9 nM and 30.7 nM, respectively.

With “UAAUAGAUUACGGCCGCCACUGAAGUGGACUUUAUGAGCAGGAUUCACAUGAGGAUCACCCAUGUCAGGACCGGGUACGUCCAUA”, the “apparent Kd” value in the data set on MS2 coat protein [1] (designed as: OFF switch for tryptophan, no ligand) came out at 39.2 nM; in the data set with MS2 coat protein [1] (ligand present: tryptophan, designed as: OFF switch for tryptophan), 45.4 nM.

In the case of “CGCUGUCACGCAGGAUAUGCAUUGGAUUCCAAUGCAGAAGGGCGAUUACAUGAGGAUCACCCAUGUGCUGACAGUGAAGAAGAG”, the “apparent Kd” value in the data set with MS2 coat protein [2] (setting [5]) turned out to be 1300 nM; in the data set on MS2 coat protein [2] (setting [6]) it was 65.9 nM.

As for “GCUACGCCUGACAUGAGGAUCACCCAUGUUAGAUUGUUAUGUCAGGAUAUUGUCUAGAAACUAGACAAGAAGGGAUGUGUAGCU”, the entries for the “apparent Kd” value in the data set on MS2 coat protein [2] (setting [5]) and with MS2 coat protein [2] (setting [6]) were 728 nM and 66.5 nM, respectively.

In the case of “GUACGUGGACAGAAGGUGACAUGAGGAUCACCCAUGUUAGUUGAGGUAUCAGCGAUCUGCGUGAUUGAGGAUAUGUCUGCGGGC”, the figures for the “apparent Kd” value in the data set on MS2 coat protein [2] (setting [3]) and with MS2 coat protein [2] (setting [4]) were 11.9 nM and 11.7 nM, respectively.

For “GUUUUCGCAUGAGGAUAUGCUCGCAUUUCAAGAGCAGAAGGUAUGUCUAUAGACAUGAGGAUCACCCAUGUAUUUAUCAUUGAA”, the “apparent Kd” value with MS2 coat protein [2] (setting [5]) came out at 273 nM; with MS2 coat protein [2] (setting [6]), 118 nM.

For “UCCUCACAUGAGGAUCACCCAUGUGAGGAUAUGGGCCCGGGCCCGUUCGGGCCCGGGCCCAGAAGGCACUGGGU”, the “apparent Kd” value was found to be 42.1 nM in the data set on MS2 coat protein [2] (setting [3]) and 19 nM in the data set with MS2 coat protein [2] (setting [4]).

Consider “UUACUACAUGAGGAUCACCCAUGUCAGGAUAUUGUCUAUACCUUGGAAUACGUGUCGACAAGAAGGGACUAUAU”, for which the “apparent Kd” value with MS2 coat protein [2] (setting [3]) is 21.1 nM; in the data set on MS2 coat protein [2] (setting [4]), 24 nM.

As for “UUGUAGUGCGUAGGAUAUCAUUGAGGGUCACCCUGAGAAGGACGUGAGGACAUGAGGAUCACCCAUGUGGAUCACCCAUGUCAU”, the “apparent Kd” value with MS2 coat protein [2] (setting [3]) came to 305 nM; in the data set on MS2 coat protein [2] (setting [4]), 462 nM.

As to “CCUCAGGCGGAGGAUAUCUAACAACAAUAACAAAGAGAAGGCCGCACAUGAGGAUCACCCAUGUGUAUGGGCCG”, the figures for the “apparent Kd” value in the data set on MS2 coat protein [2] (setting [3]) and in the data set on MS2 coat protein [2] (setting [4]) were 12.4 nM and 22.8 nM, respectively.

Regarding “UGUUCUAUGUAGAAGGCCCAUAUCUGUUCUUAGGGAGGAUAUACAUGAGGAUCACCCAUGUGUAGAGCUGGUGGACUGGUCAGC”, the “apparent Kd” value with MS2 coat protein [2] (setting [3]) amounted to 15.4 nM; in the data set with MS2 coat protein [2] (setting [4]), 35.5 nM.

As for “AAUGGCGUGAUAACGCUAAUUACAACAUGAGGAUCACCCAUGUAGGAUAUCCUACCGAAAUGGUAGGAGAAGGACAAGCAAUGA”, the “apparent Kd” value in the data set with MS2 coat protein [2] (setting [3]) amounted to 30.4 nM; in the data set with MS2 coat protein [2] (setting [4]) it was 23.5 nM.

Turning to “GGUACUCAAAGAGUACCAAUACGAACAUGAGGAUCACCCAUGUAGGAUAUGCUACUCAAAGAGUAGCAGAAGGAUAUGUGCUUA”, the figures for the “apparent Kd” value in the data set with MS2 coat protein [2] (setting [3]) and with MS2 coat protein [2] (setting [4]) were 16.9 nM and 15.3 nM, respectively.

In the case of “AGUAAGAUGCAGAAGGUGCCAGCGAGAGCUGCACAUGAGGAUCACCCAUGUUGUCGGUGACGACGCAAGGAUAUGCAUCUUACA”, the results for the “apparent Kd” value with MS2 coat protein [2] (setting [5]) and with MS2 coat protein [2] (setting [6]) were 24.5 nM and 6.87 nM, respectively.

Consider “UGAUCGAGAGAUCUUAGAUUCUGGUAGGAUAUACAUUAUGAAAACUUUACAUGAGGAUCACCCAUGUAGAAGGACUAGAGUCUA”, for which the “apparent Kd” value in the data set with MS2 coat protein [2] (setting [3]) was 7.74 nM; in the data set on MS2 coat protein [2] (setting [4]) it was 9.74 nM.

With “GUACUGAAGCUUUGCUUUAGUCGUACAUGAGGAUCACCCAUGUAGGAUAUGGUAGGCAUUGCUUACUAGAAGGAUAGAGUGAUC”, the “apparent Kd” value amounted to 85 nM in the data set on MS2 coat protein [2] (setting [3]) and 54.9 nM in the data set on MS2 coat protein [2] (setting [4]).

Regarding “GCCAUCGCAUGAGGAUAUGCUCGGGUUUCCCGAGCAGAAGGCAUGUCAUAAGACAUGAGGAUCACCCAUGUAGUUAAGAUGGCA”, the “apparent Kd” value in the data set with MS2 coat protein [2] (setting [5]) stood at 813 nM; with MS2 coat protein [2] (setting [6]) it was 35.9 nM.

Consider “UAGAGAGGAAGCGAGGAUAUCGUGUGAGGAACAUGAGGAUCACCCAUGUGUGAUGUUGAGAGAGACGAGAAGGCGCAGGAAAUUA”, for which the “apparent Kd” value in the data set with MS2 coat protein [2] (setting [5]) was determined as 205 nM; with MS2 coat protein [2] (setting [6]) it was 72.6 nM.

Usually apparent Kd stands for a dissociation constant that holds for the conditions of the assay.

Values taken from the EternaBench riboswitch data.
